Measurements taken from ChEMBL document CHEMBL1151470, “Pharmacokinetic interaction between fosamprenavir-ritonavir and rifabutin in healthy subjects” (Antimicrob Agents Chemother, 2008).

Legend:
Homo sapiens [1] = experiment: Toxicity in human assessed as rash generalized at 150 mg, […] with 700 mg fosamprenavir and 100 mg ritonavir po BID; format: organism-based; conditions: in vivo
Homo sapiens [2] = experiment: Toxicity in human assessed as blood and lymphatic system disorder at 300 mg, po QD; format: organism-based; conditions: in vivo
Homo sapiens [3] = experiment: Toxicity in human assessed as blood and lymphatic system disorder at 150 mg, […] with 700 mg fosamprenavir and 100 mg ritonavir po BID; format: organism-based; conditions: in vivo
Homo sapiens [4] = experiment: Toxicity in human assessed as neutropenia at 300 mg, po QD; format: organism-based; conditions: in vivo
Homo sapiens [5] = experiment: Toxicity in human assessed as psychiatric disorder at 150 mg, […] with 700 mg fosamprenavir and 100 mg ritonavir po BID; format: organism-based; conditions: in vivo
Homo sapiens [6] = experiment: Toxicity in human assessed as insomnia at 300 mg, po QD; format: organism-based; conditions: in vivo
Homo sapiens [7] = experiment: Toxicity in human assessed as skin and subcutaneous tissue disorder at 150 mg, […] with 700 mg fosamprenavir and 100 mg ritonavir po BID; format: organism-based; conditions: in vivo
Homo sapiens [8] = experiment: Toxicity in human assessed as neutropenia at 150 mg, […] with 700 mg fosamprenavir and 100 mg ritonavir po BID; format: organism-based; conditions: in vivo
Homo sapiens [9] = experiment: Toxicity in human assessed as rash generalized at 300 mg, po QD; format: organism-based; conditions: in vivo
Homo sapiens [10] = experiment: Toxicity in human assessed as thrombocytopenia at 300 mg, po QD; format: organism-based; conditions: in vivo
Homo sapiens [11] = experiment: Toxicity in human assessed as decrease in neutrophile count at 300 mg, po QD; format: organism-based; parameters: scale not given: the % may be the effect or the level left; conditions: in vivo
Homo sapiens [12] = experiment: Toxicity in human assessed as insomnia at 150 mg, […] with 700 mg fosamprenavir and 100 mg ritonavir po BID; format: organism-based; conditions: in vivo
Homo sapiens [13] = experiment: Toxicity in human assessed as thrombocytopenia at 150 mg, […] with 700 mg fosamprenavir and 100 mg ritonavir po BID; format: organism-based; conditions: in vivo
Homo sapiens [14] = experiment: Toxicity in human assessed as psychiatric disorder at 300 mg, po QD; format: organism-based; conditions: in vivo
Homo sapiens [15] = experiment: Toxicity in human assessed as fatigue at 150 mg, […] with 700 mg fosamprenavir and 100 mg ritonavir po BID; format: organism-based; conditions: in vivo
Homo sapiens [16] = experiment: Toxicity in human assessed as decrease in neutrophile count at 150 mg, […] with 700 mg fosamprenavir and 100 mg ritonavir po BID; format: organism-based; parameters: scale not given: the % may be the effect or the level left; conditions: in vivo
Homo sapiens [17] = experiment: Toxicity in human assessed as increase in neutrophile count at 150 mg, […] with 700 mg fosamprenavir and 100 mg ritonavir po BID; format: organism-based; conditions: in vivo
Homo sapiens [18] = experiment: Toxicity in human assessed as increase in ALT level at 300 mg, po QD; format: organism-based; conditions: in vivo
Homo sapiens [19] = experiment: Toxicity in human assessed as general disorder at 300 mg, po QD; format: organism-based; conditions: in vivo
Homo sapiens [20] = experiment: Toxicity in human assessed as chills at 300 mg, po QD; format: organism-based; conditions: in vivo
Homo sapiens [21] = experiment: Toxicity in human assessed as chills at 150 mg, […] with 700 mg fosamprenavir and 100 mg ritonavir po BID; format: organism-based; conditions: in vivo
Homo sapiens [22] = experiment: Toxicity in human assessed as pain at 300 mg, po QD; format: organism-based; conditions: in vivo
Homo sapiens [23] = experiment: Toxicity in human assessed as pain at 150 mg, […] with 700 mg fosamprenavir and 100 mg ritonavir po BID; format: organism-based; conditions: in vivo
Homo sapiens [24] = experiment: Toxicity in human assessed as musculoskeletal and connective tissue disorder at 300 mg, po QD; format: organism-based; conditions: in vivo
Homo sapiens [25] = experiment: Toxicity in human assessed as musculoskeletal and connective tissue disorder at 150 mg, […] with 700 mg fosamprenavir and 100 mg ritonavir po BID; format: organism-based; conditions: in vivo
Homo sapiens [26] = experiment: Toxicity in human assessed as myalgia at 300 mg, po QD; format: organism-based; conditions: in vivo
Homo sapiens [27] = experiment: Toxicity in human assessed as increase in ALT level at 150 mg, […] with 700 mg fosamprenavir and 100 mg ritonavir po BID; format: organism-based; conditions: in vivo
Homo sapiens [28] = experiment: Toxicity in human assessed as general disorder at 150 mg, […] with 700 mg fosamprenavir and 100 mg ritonavir po BID; format: organism-based; conditions: in vivo
Homo sapiens [29] = experiment: Toxicity in human assessed as increase in neutrophile count at 300 mg, po QD; format: organism-based; conditions: in vivo
Homo sapiens [30] = experiment: Toxicity in human assessed as skin and subcutaneous tissue disorder at 300 mg, po QD; format: organism-based; conditions: in vivo
Homo sapiens [31] = experiment: Toxicity in human assessed as fatigue at 300 mg, po QD; format: organism-based; conditions: in vivo
[32] = AUC (0 to 48 hrs) in human at 300 mg, po QD; format: ADME, organism-based; parameters: time < 48 hr, dose 300 mg, route oral; conditions: plasma
In short: (§1)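 Volunteers took RFB 300 mg QD alone to steady state. Serial EDTA plasma was sampled on the last treatment day at predose and 0.5–24 h, then stored at –20°C. AUC0-24 came from noncompartmental analysis (linear up/log-linear down trapezoidal) using actual times, and was doubled to estimate AUC0-48.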

[33] = Cmax in human at 300 mg, po QD; conditions: in vivo
[34] = AUC (0 to 48 hrs) in human at 150 mg, […] coadministered with 700 mg fosamprenavir and 100 mg ritonavir po BID; format: ADME, organism-based; parameters: time < 48 hr, dose 150 mg, route oral; conditions: plasma
In short: (§2)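 Healthy volunteers received RFB 150 mg every other day with FPV-RTV 700/100 mg BID to steady state. Serial EDTA plasma was sampled on the last treatment day at predose and 0.5–24, 36 and 48 h, then stored at –20°C. AUC0-48 came from noncompartmental analysis (linear up/log-linear down trapezoidal) using actual elapsed sampling times.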

Homo sapiens [35] = experiment: AUC (0 to 48 hrs) in human assessed as dAc-RFB level at 300 mg, po QD; format: ADME, organism-based, Plasma; parameters: dose 300 mg, time < 48 hr, route oral; conditions: in vivo; in short: as §1
Homo sapiens [36] = experiment: AUC (0 to 48 hrs) in human assessed as dAc-RFB level at 150 mg, […] coadministered with 700 mg fosamprenavir and 100 mg ritonavir po BID; format: ADME, organism-based, Plasma; parameters: dose 150 mg, time < 48 hr, route oral; conditions: in vivo; in short: as §2
Homo sapiens [37] = experiment: Toxicity in human assessed as nervous system disorder at 300 mg, po QD; format: organism-based; conditions: in vivo
Homo sapiens [38] = experiment: Toxicity in human assessed as nervous system disorder at 150 mg, […] with 700 mg fosamprenavir and 100 mg ritonavir po BID; format: organism-based; conditions: in vivo
Homo sapiens [39] = experiment: Toxicity in human assessed as headache at 300 mg, po QD; format: organism-based; conditions: in vivo
Homo sapiens [40] = experiment: Toxicity in human assessed as headache at 150 mg, […] with 700 mg fosamprenavir and 100 mg ritonavir po BID; format: organism-based; conditions: in vivo
Homo sapiens [41] = experiment: Toxicity in human assessed as renal and urinary disorder at 300 mg, po QD; format: organism-based, Urine; conditions: in vivo
Homo sapiens [42] = experiment: Toxicity in human assessed as renal and urinary disorder at 150 mg, […] with 700 mg fosamprenavir and 100 mg ritonavir po BID; format: organism-based, Urine; conditions: in vivo
Homo sapiens [43] = experiment: Toxicity in human assessed as chromaturia at 300 mg, po QD; format: organism-based; conditions: in vivo
Homo sapiens [44] = experiment: Toxicity in human assessed as pollakiurea at 300 mg, po QD; format: organism-based; conditions: in vivo
Homo sapiens [45] = experiment: Toxicity in human assessed as gastrointestinal disorder at 300 mg, po QD; format: organism-based; conditions: in vivo
Homo sapiens [46] = experiment: Toxicity in human assessed as diarrhea at 300 mg, po QD; format: organism-based; conditions: in vivo
Homo sapiens [47] = experiment: Toxicity in human assessed as nausea at 300 mg, po QD; format: organism-based; conditions: in vivo
clinical = conditions: human, in vivo, po
Homo sapiens [48] = experiment: Toxicity in human assessed as nausea at 150 mg, po QOD coadministered with 700 mg fosamprenavir and 100 mg ritonavir po BID; conditions: in vivo
Homo sapiens [49] = experiment: Toxicity in human assessed as myalgia at 150 mg, po QOD coadministered with 700 mg fosamprenavir and 100 mg ritonavir po BID; conditions: in vivo
Homo sapiens [50] = experiment: Toxicity in human assessed as chromaturia at 150 mg, po QOD coadministered with 700 mg fosamprenavir and 100 mg ritonavir po BID; conditions: in vivo
Homo sapiens [51] = experiment: Toxicity in human assessed as pollakiurea at 150 mg, po QOD coadministered with 700 mg fosamprenavir and 100 mg ritonavir po BID; conditions: in vivo
Homo sapiens [52] = experiment: Toxicity in human assessed as diarrhea disorder at 150 mg, po QOD coadministered with 700 mg fosamprenavir and 100 mg ritonavir po BID; conditions: in vivo
Homo sapiens [53] = experiment: Toxicity in human assessed as gastrointestinal disorder at 150 mg, po QOD coadministered with 700 mg fosamprenavir and 100 mg ritonavir po BID; conditions: in vivo

Structure (SMILES): CO[C@H]1/C=C/O[C@@]2(C)Oc3c(C)c(O)c4c(c3C2=O)C2=NC3(CCN(CC(C)C)CC3)NC2=C(NC(=O)/C(C)=C\C=C\[C@H](C)[C@H](O)[C@@H](C)[C@@H](O)[C@@H](C)[C@H](OC(C)=O)[C@@H]1C)C4=O [RIFABUTIN]
- Activity (Homo sapiens [1]): 2%
- Activity (Homo sapiens [2]): 3%
- Activity (Homo sapiens [3]): 3%
- Activity (Homo sapiens [4]): 2%
- Activity (Homo sapiens [5]): 2%
- Activity (Homo sapiens [6]): 4%
- Activity (Homo sapiens [7]): 6%
- Activity (Homo sapiens [8]): 1%
- Activity (Homo sapiens [9]): 0%
- Activity (Homo sapiens [10]): 0%
- Activity (Homo sapiens [11]): 3%
- Activity (Homo sapiens [12]): 1%
- Activity (Homo sapiens [13]): 3%
- Activity (Homo sapiens [14]): 5%
- Activity (Homo sapiens [15]): 4%
- Activity (Homo sapiens [16]): 3%
- Activity (Homo sapiens [17]): 3%
- Activity (Homo sapiens [18]): 0%
- Activity (Homo sapiens [19]): 3%
- Activity (Homo sapiens [20]): 0%
- Activity (Homo sapiens [21]): 3%
- Activity (Homo sapiens [22]): 2%
- Activity (Homo sapiens [23]): 1%
- Activity (Homo sapiens [24]): 2%
- Activity (Homo sapiens [25]): 5%
- Activity (Homo sapiens [26]): 0%
- Activity (Homo sapiens [27]): 5%
- Activity (Homo sapiens [28]): 7%
- Activity (Homo sapiens [29]): 0%
- Activity (Homo sapiens [30]): 0%
- Activity (Homo sapiens [31]): 0%
- AUC at 48 h [32]: 6110 ng·h/mL
- Cmax [33]: 313 ng/mL
- AUC at 48 h [34]: 5810 ng·h/mL
- AUC (Homo sapiens [35]): 411 ng·h/mL
- AUC (Homo sapiens [36]): 4600 ng·h/mL
- Activity (Homo sapiens [37]): 35%
- Activity (Homo sapiens [38]): 55%
- Activity (Homo sapiens [39]): 35%
- Activity (Homo sapiens [40]): 45%
- Activity (Homo sapiens [41]): 59%
- Activity (Homo sapiens [42]): 50%
- Activity (Homo sapiens [43]): 0%
- Activity (Homo sapiens [44]): 6%
- Activity (Homo sapiens [45]): 2%
- Activity (Homo sapiens [46]): 0%
- Activity (Homo sapiens [47]): 6%
- Cmax (clinical): 268 ng/mL
- Activity (Homo sapiens [48]): 9%
- Activity (Homo sapiens [49]): 4%
- Activity (Homo sapiens [50]): 4%
- Activity (Homo sapiens [51]): 12%
- Activity (Homo sapiens [52]): 4%
- Activity (Homo sapiens [53]): 7%
